Values after ≈ are worked out from the molar mass of the structure shown.
Key:
Candida parapsilosis = test: Antifungal activity against Candida parapsilosis NRLL Y 12696 after 48 hrs by broth microdilution assay; format: functional; conditions: Lodderomyces parapsilosis, NRLL Y 12696, 48 h
Outline: (§1)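 Broth microdilution of DMSO stocks serially diluted in sterile water (4 to 0.0039 mg/mL). Yeasts grown on SDA at 37 °C for 24 h, suspended in double-strength PDB at 10⁵ spores/mL. Incubated at 37 °C for 48 h, then sprayed with 0.5% aqueous TTC. MIC = lowest concentration inhibiting visible growth. Ketoconazole reference.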

Candida tropicalis = test: Antifungal activity against Candida tropicalis NRLL Y 12968 after 48 hrs by broth microdilution assay; format: functional; conditions: NRLL Y 12968, 48 h; outline: as §1
Aspergillus parasiticus = test: Antifungal activity against Aspergillus parasiticus NRRL 465 after 72 hrs by broth microdilution assay; format: functional; conditions: NRRL 465, 72 h
Outline: (§2)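 Compounds dissolved in DMSO, diluted in sterile distilled water from 4 to 0.0039 mg/mL. Molds grown on PDA at 25 °C for 5 days, suspended in double-strength PDB at 10⁵ spores/mL. Incubated at 25 °C for 72 h; mycelial growth read under stereo microscope. MIC = lowest concentration inhibiting visible growth. Ketoconazole reference.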

A549 = test: Antiproliferative activity against human A549 cells after 24 hrs by XTT assay; format: functional, cell-based; conditions: A549, 24 h
Outline: (§3)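 A549 cells in RPMI and NIH/3T3 cells in DMEM, each with fetal calf serum, antibiotics and 7.5% NaHCO₃, at 37 °C, 5% CO₂. Seeded at 20,000 cells/well, 24 h, then compounds added in medium at 500–3.9 doses (final DMSO <0.1%) for 24 h. XTT read after 3 h at 480 nm (ref 680 nm). IC₅₀ by non-linear regression; triplicates; cisplatin control.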

Nakaseomyces glabratus = test: Antifungal activity against Candida glabrata clinical isolate after 48 hrs by broth microdilution assay; format: functional; outline: as §1
[1] = Cytotoxicity against mouse NIH/3T3 cells after 24 hrs by XTT assay; format: cell-based; conditions: NIH3T3, 24 h; outline: as §3
Aspergillus flavus = test: Antifungal activity against Aspergillus flavus NRRL 980 after 72 hrs by broth microdilution assay; format: functional; conditions: NRRL 980, 72 h; outline: as §2
Fusarium solani = test: Antifungal activity against Fusarium solani NRRL 13414 after 72 hrs by broth microdilution assay; format: functional; conditions: NRRL 13414, 72 h; outline: as §2
Pichia kudriavzevii = test: Antifungal activity against Candida krusei NRLL Y 7179 after 48 hrs by broth microdilution assay; format: functional; conditions: NRLL Y 7179, 48 h; outline: as §1
Aspergillus niger = test: Antifungal activity against Aspergillus niger ATCC 1094 after 72 hrs by broth microdilution assay; format: functional; conditions: ATCC 1094, 72 h; outline: as §2
[Candida] zeylanoides = Antifungal activity against Candida zeylanoides NRLL Y 1774 after 48 hrs by broth microdilution assay; format: functional; conditions: Dujonia zeylanoides, NRLL Y 1774, 48 h; outline: as §1
Candida albicans = test: Antifungal activity against Candida albicans ATCC 90028 after 48 hrs by broth microdilution assay; format: functional; conditions: ATCC 90028, 48 h; outline: as §1

Compound | MIC (Candida parapsilosis) [µg/mL] | MIC (Candida tropicalis) [µg/mL] | MIC (Aspergillus parasiticus) [µg/mL] | IC50 (A549) [µg/mL] | MIC (Nakaseomyces glabratus) [µg/mL] | MIC (Aspergillus flavus) [µg/mL] | MIC (Fusarium solani) [µg/mL] | MIC (Pichia kudriavzevii) [µg/mL] | MIC (Aspergillus niger) [µg/mL] | MIC ([Candida] zeylanoides) [µg/mL] | MIC (Candida albicans) [µg/mL] | IC50 [1] [µg/mL]
Cc1ccc(-c2csc(N3N=C(c4ccc(Cl)s4)CC3c3ccc(F)cc3)n2)cc1 (centres undefined) | 250 (≈ 551 µM) | 250 (≈ 551 µM) | 250 (≈ 551 µM) | > 500 | 125 (≈ 275 µM) | 250 (≈ 551 µM) | 250 (≈ 551 µM) | 250 (≈ 551 µM) | 250 (≈ 551 µM) | 250 (≈ 551 µM) | 250 (≈ 551 µM) | > 500
COc1ccc(-c2csc(N3N=C(c4ccc(Cl)s4)CC3c3ccc(F)cc3)n2)cc1 (centres undefined) | 250 (≈ 532 µM) | 250 (≈ 532 µM) | 250 (≈ 532 µM) | > 500 | 125 (≈ 266 µM) | 250 (≈ 532 µM) | 250 (≈ 532 µM) | 250 (≈ 532 µM) | 250 (≈ 532 µM) | 250 (≈ 532 µM) | 250 (≈ 532 µM) | 103 (≈ 219 µM)
Fc1ccc(C2CC(c3ccc(Cl)s3)=NN2c2nc(-c3ccc4c(c3)OCO4)cs2)cc1 (centres undefined) | 250 (≈ 517 µM) | 250 (≈ 517 µM) | 250 (≈ 517 µM) | > 500 | 125 (≈ 258 µM) | 250 (≈ 517 µM) | 250 (≈ 517 µM) | 250 (≈ 517 µM) | 250 (≈ 517 µM) | 250 (≈ 517 µM) | 250 (≈ 517 µM) | 73.8 (≈ 152 µM)
Cc1ccc(C2=NN(c3nc(-c4ccc(F)cc4)cs3)C(c3ccc(F)cc3)C2)s1 (centres undefined) | 250 (≈ 571 µM) | 250 (≈ 571 µM) | 250 (≈ 571 µM) | 125 (≈ 286 µM) | 125 (≈ 286 µM) | 250 (≈ 571 µM) | 250 (≈ 571 µM) | 250 (≈ 571 µM) | 250 (≈ 571 µM) | 250 (≈ 571 µM) | 250 (≈ 571 µM) | > 500
Cc1ccc(C2=NN(c3nc(-c4ccc(Br)cc4)cs3)C(c3ccc(F)cc3)C2)s1 (centres undefined) | 250 (≈ 502 µM) | 250 (≈ 502 µM) | 250 (≈ 502 µM) | > 500 | 125 (≈ 251 µM) | 250 (≈ 502 µM) | 250 (≈ 502 µM) | 250 (≈ 502 µM) | 250 (≈ 502 µM) | 250 (≈ 502 µM) | 250 (≈ 502 µM) | > 500
Cc1ccc(C2=NN(c3nc(-c4ccc(C(F)(F)F)cc4)cs3)C(c3ccc(F)cc3)C2)s1 (centres undefined) | 250 (≈ 513 µM) | 250 (≈ 513 µM) | 250 (≈ 513 µM) | > 500 | 250 (≈ 513 µM) | 250 (≈ 513 µM) | 250 (≈ 513 µM) | 250 (≈ 513 µM) | 250 (≈ 513 µM) | 250 (≈ 513 µM) | 250 (≈ 513 µM) | > 500
CC(=O)N1CCN(c2ccc(OCC3COC(Cn4ccnc4)(c4ccc(Cl)cc4Cl)O3)cc2)CC1 (centres undefined) [KETOCONAZOLE] | 15.6 (≈ 29.4 µM) | 125 (≈ 235 µM) | 7.81 (≈ 14.7 µM) |  | 62.5 (≈ 118 µM) | 15.6 (≈ 29.4 µM) | 62.5 (≈ 118 µM) | 125 (≈ 235 µM) | 31.2 (≈ 58.8 µM) | 250 (≈ 470 µM) | 62.5 (≈ 118 µM) | 

Further compounds by falling MIC (Candida parapsilosis), results first:

MIC (Candida parapsilosis) [µg/mL] | MIC (Candida tropicalis) [µg/mL] | MIC (Aspergillus parasiticus) [µg/mL] | IC50 (A549) [µg/mL] | MIC (Nakaseomyces glabratus) [µg/mL] | MIC (Aspergillus flavus) [µg/mL] | MIC (Fusarium solani) [µg/mL] | MIC (Pichia kudriavzevii) [µg/mL] | MIC (Aspergillus niger) [µg/mL] | MIC ([Candida] zeylanoides) [µg/mL] | MIC (Candida albicans) [µg/mL] | Compound | IC50 [1] [µg/mL]
500 (≈ 1190 µM) | 500 (≈ 1190 µM) | 250 (≈ 596 µM) | > 500 | 125 (≈ 298 µM) | 250 (≈ 596 µM) | 250 (≈ 596 µM) | 500 (≈ 1190 µM) | 250 (≈ 596 µM) | 500 (≈ 1190 µM) | 500 (≈ 1190 µM) | Cc1ccc(C2=NN(c3nc(-c4ccccc4)cs3)C(c3ccc(F)cc3)C2)s1 (centres undefined) | > 500
500 (≈ 1150 µM) | 500 (≈ 1150 µM) | 250 (≈ 577 µM) | > 500 | 250 (≈ 577 µM) | 250 (≈ 577 µM) | 250 (≈ 577 µM) | 500 (≈ 1150 µM) | 250 (≈ 577 µM) | 500 (≈ 1150 µM) | 500 (≈ 1150 µM) | Cc1ccc(-c2csc(N3N=C(c4ccc(C)s4)CC3c3ccc(F)cc3)n2)cc1 (centres undefined) | > 500
500 (≈ 1110 µM) | 500 (≈ 1110 µM) | 250 (≈ 556 µM) | 184 (≈ 408 µM) | 250 (≈ 556 µM) | 250 (≈ 556 µM) | 250 (≈ 556 µM) | 500 (≈ 1110 µM) | 250 (≈ 556 µM) | 500 (≈ 1110 µM) | 500 (≈ 1110 µM) | COc1ccc(-c2csc(N3N=C(c4ccc(C)s4)CC3c3ccc(F)cc3)n2)cc1 (centres undefined) | 146 (≈ 326 µM)
250 (≈ 551 µM) | 250 (≈ 551 µM) | 250 (≈ 551 µM) | > 500 | 125 (≈ 275 µM) | 250 (≈ 551 µM) | 250 (≈ 551 µM) | 250 (≈ 551 µM) | 250 (≈ 551 µM) | 250 (≈ 551 µM) | 250 (≈ 551 µM) | Cc1ccc(C2=NN(c3nc(-c4ccc(Cl)cc4)cs3)C(c3ccc(F)cc3)C2)s1 (centres undefined) | > 500
250 (≈ 538 µM) | 250 (≈ 538 µM) | 250 (≈ 538 µM) | 16.7 (≈ 35.9 µM) | 125 (≈ 269 µM) | 250 (≈ 538 µM) | 250 (≈ 538 µM) | 250 (≈ 538 µM) | 250 (≈ 538 µM) | 250 (≈ 538 µM) | 250 (≈ 538 µM) | Cc1ccc(C2=NN(c3nc(-c4ccc([N+](=O)[O-])cc4)cs3)C(c3ccc(F)cc3)C2)s1 (centres undefined) | 15.6 (≈ 33.6 µM)
250 (≈ 539 µM) | 250 (≈ 539 µM) | 250 (≈ 539 µM) | 173 (≈ 374 µM) | 250 (≈ 539 µM) | 250 (≈ 539 µM) | 250 (≈ 539 µM) | 250 (≈ 539 µM) | 250 (≈ 539 µM) | 250 (≈ 539 µM) | 250 (≈ 539 µM) | Cc1ccc(C2=NN(c3nc(-c4ccc5c(c4)OCO5)cs3)C(c3ccc(F)cc3)C2)s1 (centres undefined) | 125 (≈ 270 µM)

From ChEMBL document CHEMBL3407339, “A novel series of thiazolyl-pyrazoline derivatives: synthesis and evaluation of antifungal activity, cytotoxicity and genotoxicity” (Eur J Med Chem, 2015)
